High-throughput results as filed in PubChem BioAssay.
CYP2C9 act – increases human cytochrome P450 2C9 activity; P11712; recombinant CYP2C9, luciferin-H conversion, luminescence; hits give high values; factor 1 = untreated enzyme, 0 = blocked; activation factor at 5 µM; 1.4% of 96,000 active; AID 1024;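 active = activation factor of 2 or more for CYP2C9 at a 5 µM dose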;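 note: 0 = sulfaphenazole-blocked wells and 1 = vehicle-only wells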
Target sequence (P11712 whole entry, looked up): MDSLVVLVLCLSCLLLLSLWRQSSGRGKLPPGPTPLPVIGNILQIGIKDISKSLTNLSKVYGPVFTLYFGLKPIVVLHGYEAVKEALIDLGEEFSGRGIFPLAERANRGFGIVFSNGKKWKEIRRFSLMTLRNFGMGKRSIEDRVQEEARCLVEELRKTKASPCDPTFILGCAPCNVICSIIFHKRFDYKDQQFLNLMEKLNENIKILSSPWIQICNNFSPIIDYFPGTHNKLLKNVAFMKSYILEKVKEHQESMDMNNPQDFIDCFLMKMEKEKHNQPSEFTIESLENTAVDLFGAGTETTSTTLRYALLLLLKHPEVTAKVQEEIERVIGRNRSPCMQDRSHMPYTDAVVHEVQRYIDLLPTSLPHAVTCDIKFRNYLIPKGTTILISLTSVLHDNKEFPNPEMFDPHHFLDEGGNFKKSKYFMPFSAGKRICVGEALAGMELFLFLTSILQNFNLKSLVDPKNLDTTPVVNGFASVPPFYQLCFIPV
CYP2C19 inh – human CYP2C19 inhibition; inhibition, % at 5 µM; P33261; CYP2C19 Supersomes, luciferin-H EGE luminescence, 30 min; 21% of 96,000 active;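 active = CYP2C19 inhibition above a set limit at 5 µM in the primary screen, cut at about 50% in these data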;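 note: plate controls were negative control wells for no effect and 2.5 mM tranylcypromine positive control for full effect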
Cav3 T inh – inhibitors of human Cav3.2 T-type calcium channel | 4% of 100,000 active | B-score at 10 µM | O95180 | Cav3.2-expressing cells, Fluo-4 calcium fluorescence FDSS; hits give low values | AID 449739;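 active = single-dose well whose peak fluorescence ratio is a statistical outlier from its plate by either plate-standardised score or position-corrected B-score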
CYP2C9 inh – inhibitors of human CYP2C9 | P11712 | CYP2C9 Supersomes, luciferin-H conversion, luminescence | inhibition, % at 5 µM | 20% of 96,000 active;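 active = blocking of liver enzyme CYP2C9 beyond about 50% at 5 µM, limit read from the data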
Rev-RRE block – HIV Rev-RRE protein-RNA interaction inhibition; P05866; Rev peptide-RRE RNA binding, FRET; inhibition, % at 8 µM; 0.79% of 97,000 active; AID 704;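 active = inhibition above the screen-wide mean plus 3 SD, cut at about 35% in these data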;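 note: 0% = median DMSO wells and 100% = median Neomycin B control wells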
Target sequence (P05866 whole entry, looked up): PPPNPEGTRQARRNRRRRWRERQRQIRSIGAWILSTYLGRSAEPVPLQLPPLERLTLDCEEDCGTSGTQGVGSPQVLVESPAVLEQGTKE
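Probe or stimulus: fluorescein-Rev peptide as binding partner; assay system: Cy5-tagged RRE RNA duplex with fluorescein-tagged Rev peptide; timing: 5 min compound–RNA preincubation, then 15 min with peptide, 25 °C; medium: HEPES pH 7.5 buffer with KCl, MgCl2, NaCl and EDTA; signal: fluorescein-to-Cy5 FRET, 480 nm excitation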
CYP2C19 activ – increases human CYP2C19 enzyme activity. P33261. 96,000 tested, under 10 active. AID 1025. activation factor at 5 µM. recombinant CYP2C19, luciferin-H EGE luminescence; hits give high values; 0 = fully inhibited enzyme, 1 = untreated enzyme;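 active = activation factor of at least 2 at 5 µM in the primary screen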;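 note: 0 = wells with 2.5 mM tranylcypromine and 1 = vehicle-only wells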
* hit, by the source's call; / = no result shown. The list is not random: actives were taken first. Their share in the collection is about 27%.

SMILES	CYP2C9 act	CYP2C19 inh	Cav3 T inh	CYP2C9 inh	Rev-RRE block	CYP2C19 activ
CC(C)C1C(C#N)=C(N)Oc2n[nH]c(-c3ccccc3)c21 (stereo not given)	/	/	0.107	/	12.8	/
O=[N+]([O-])c1ccc(-c2nnc(CSc3nc(-c4ccccc4)nc4ccc(F)cc34)o2)cc1	/	/	/	/	3.9	/
O=C(O)[C@H](Cc1ccccc1)NC(=O)N1CCOCC1	1.1	-4.1	-0.47	-7.3	3.3	1
CC(C)(C)OC(=O)N1CCC(c2cc(=O)n3[nH]c(-c4ccc(Cl)cc4)cc3n2)CC1	1.2	-8.8	0.0748	-19.7	-3.1	1.1
CC(C)NC(=S)NN(c1ccccc1)c1ccccc1	0.5	61.5*	-3.3	51.0*	4.9	0.4
CCN(CC)S(=O)(=O)c1ccc2c(c1)c(=O)c(C(=O)N1CCN(c3ccccc3)CC1)cn2C	/	/	2.07	/	10.1	/
Cc1ccc(Oc2ccc3c(c2)C(=O)N(c2ccc(S(=O)(=O)Nc4nccs4)cc2)C3=O)cc1	0.4	21.9	0.0259	63.5*	-4.1	0.8
C=CCn1c(SCC(=O)NCc2ccco2)nnc1-c1ccc2ccccc2n1	0.4	27.7	/	58.9*	7.1	0.7
COC(=O)Nc1ccc(S(=O)(=O)N2CCCCCC2)cc1	/	/	-0.533	/	-3.0	/
CCOc1ccc(-c2nc(C#N)c(N3CCCCCC3)o2)cc1	0.2	-5.8	0.537	76.1*	13.1	1.1
CCCn1cc(S(=O)(=O)CC(=O)N2CCc3ccccc32)c2ccccc21	0.2	86.6*	-2.06	78.9*	/	0.1
CN1CCN(Cc2cccc(Oc3ccccc3)c2)CC1	0.9	69.1*	-0.918	10.0	-7.3	0.3
COc1cc(-c2nc(S(=O)(=O)c3ccc(C)cc3)c(N(C)C)o2)cc(OC)c1OC	0.4	13.4	1.02	55.8*	9.9	0.9
COc1ccc(-n2c(COc3cccc(C)c3)nnc2SCC(=O)NCc2ccco2)cc1	0.8	27.6	-3.15	20.8	1.7	0.7
COc1ccc(N2CSC3=C(C#N)C(c4cccc(OC)c4OC)CC(=O)N3C2)cc1 (stereo not given)	0.9	-2.8	0.0858	6.6	1.6	1
COC(=O)c1cc(-c2ccc(Br)cc2)on1	0.7	-3.4	/	29.4	1.6	1
O=C(NC(Nc1ncccn1)C(=O)c1ccccc1)c1ccccc1 (stereo not given)	0.2	77.8*	/	77.1*	-2.8	0.2
COCCN1C(=O)N[C@@H](c2cccc(F)c2)C(C(=O)OC)=C1C	/	/	-0.0477	/	/	/
Cc1cc(C)n(C(=O)c2ccc(NC(=O)C3CC3)cc2)n1	2.2*	2.5	-0.465	-121.8	7.1	1
Cc1c(Cl)c(C(F)(F)F)nn1CC(=O)N1CCSCC1	/	/	-0.0901	/	2.8	/
C=CCNc1nc(NCc2ccccc2)c(C#N)c2c1CN(C)CC2	0.6	12.2	-0.0154	38.1	13.1	0.9
c1cncc(Nc2nc(-c3cccnc3)cs2)c1	0.4	71.6*	0.0889	56.0*	/	0.3
COc1ccc(NCc2cc3ccccc3[nH]c2=O)cc1	0.7	81.6*	-0.28	28.8	3.6	0.2
CCCCOC(=O)Nc1ccc(N2CCOCC2)cc1	/	/	0.269	/	1.7	/
C=C1[C@@H](OC(C)=O)CC[C@]2(C)[C@@H]1C[C@@H]1C[C@H](OC(C)=O)C(C)=C([C@@H](OC(C)=O)[C@@H]2OC(C)=O)C1(C)C	/	/	0.399	/	/	/
SMILES	CYP2C9 act	CYP2C19 inh	Cav3 T inh	CYP2C9 inh	Rev-RRE block	CYP2C19 activ
CCOc1ccc(CCNC(=O)c2cc3sccc3n2CC)cc1OCC	0.8	50.6*	-2.62	16.7	5.4	0.5
O=C(O)c1ccc(-c2noc(-c3cccc(F)c3)n2)cc1	/	/	0.5	/	/	/
COc1cccc(-c2cc(C(=O)Nc3ccc4c(c3)OCCO4)c3ccccc3n2)c1	0.3	-17.2	/	70.6*	7.3	1.2
CCCC(=O)O[C@H]1C[C@@H](C)N(C(=O)c2ccccc2)c2ccc(C)cc21	0.4	58.0*	-7.97*	63.1*	-5.7	0.4
Cc1ccc(CN(c2ccc(C(=O)Nc3cccnc3)cc2)S(C)(=O)=O)cc1	0.3	90.6*	-2.16	73.8*	14.8	0.1
COC(=O)c1cc(NC(=O)Cc2coc3cc(OC)ccc23)cc(C(=O)OC)c1	0.1	58.0*	-0.746	91.7*	7.7	0.4
Cc1sc2ncnc(SCC(=O)NNC(=O)COc3cccc4ccccc34)c2c1C	1.4	-9.1	-2.79	-38.5	0.1	1.1
CC(C)(C)NCc1ccccc1OCc1cccs1	1	-8.1	-0.135	1.7	-2.5	1.1
CC(=O)c1cccc(N(CC(=O)Nc2cccnc2)S(C)(=O)=O)c1	1.2	10.8	0.0439	-23.5	9.6	0.9
Cc1ccccc1C(=O)/C=C1/c2ccccc2CC(C)(C)N1C	0.4	41.1	-3.88*	57.5*	-0.3	0.6
Cc1cccc(C(=O)/C=C2/c3ccccc3CC(C)(C)N2C)c1	0.1	86.8*	-4.25*	85.2*	-6.4	0.1
O=C(CN1CCN(c2ccccn2)CC1)N1c2ccccc2CCc2ccccc21	/	/	-1.56	/	0.8	/
Cc1ccc(C(=O)COC(=O)CNC(=O)C(c2ccccc2)c2ccccc2)cc1[N+](=O)[O-]	1.2	30.5	-0.71	-20.5	15.4	0.7
C=CCn1c(=O)c2c3c(sc2n2c(Nc4ccccc4)nnc12)CCCC3	0.6	43.6	0.551	35.3	8.3	0.6
Cc1cc(C)nc(SCC(=O)Nc2ccc(S(=O)(=O)NC(C)(C)C)cc2)n1	0.4	13.0	1.33	58.3*	5.3	0.9
Cc1occc1-c1nnc(SCC(=O)N(C)CCC#N)n1N	1	6.3	0.671	3.5	0.2	0.9
COc1ccc(C(=O)c2ccccc2)c(O)c1	0.8	85.9*	-1.18	24.2	1.9	0.1
COc1ccc(CCNC(=O)c2cccnc2)cc1	0.7	34.9	0.427	29.2	11.5	0.7
O=C(O)C1C2C=CC3(CN(C/C=C/c4ccccc4)C(=O)C13)O2 (stereo not given)	0.9	-2.7	0.0566	5.9	7.6	1
CCOC(=O)c1cnn(-c2cc(Oc3ccccc3)ncn2)c1N	1	-10.2	1.07	0.8	7.5	1.1
COc1ccccc1Nc1nc(-c2sc(NC(=O)c3cccc(Cl)c3)nc2C)cs1	0.5	27.9	-0.145	49.4	-2.5	0.7
CC(C)C(=O)Nc1cccc2nsnc12	0.9	9.0	0.357	7.3	4.7	0.9
CCOC(=O)N1CCN(S(=O)(=O)/C=C/c2ccccc2)CC1	1.1	85.4*	0.086	-14.2	2.2	0.1
Cn1c(=O)c2c(nc(SCC(=O)O)n2Cc2cc3c(cc2Cl)OCO3)n(C)c1=O	0.8	-1.5	0.565	21.1	8.3	1
O=C(Cn1nnc(-c2cc(Cl)ccc2-n2cnnn2)n1)N1CCCc2ccccc21	1.1	17.4	-2.34	-13.1	11.5	0.8
CC1CC1C(=O)OCC(=O)NCc1ccc(Cl)cc1Cl (stereo not given)	0.7	99.5*	/	29.7	0.6	0
